Data published in ChEMBL document CHEMBL4184226, “Design and synthesis of novel senkyunolide analogues as neuroprotective agents” (2018).
Active and inactive are the calls of the source. The rule behind the calls is not given here.

Columns and labels:
Assay type in all cases: functional, cell-based
HT-22 [1] = assay: Neuroprotective activity against oxygen glucose deprivation-induced cell death in mouse HT22 cells assessed as increase cell survival at 6.25 to 100 uM by MTT assay
Summary of the method: (§1)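 Mouse hippocampal HT-22 cells were split into blank control, OGD model and treated groups. Treated cells were exposed to oxygen glucose deprivation with test compound at 5 concentrations. The reference compound was dosed at 10 times the test-compound level. Viability was read by MTT and compared against the control and model groups. Each assay was run in triplicate.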

HT-22 [2] = assay: Neuroprotective activity against oxygen glucose deprivation-induced cell death in mouse HT22 cells assessed as increase cell survival at 100 uM by MTT assay; summary of the method: as §1
HT-22 [3] = assay: Neuroprotective activity against H2O2-induced oxidative stress-mediated cell death in mouse HT22 cells assessed as compound level causing increase cell survival at 1 to 100 uM by MTT assay

## CCC/C=C1/Oc2ccc(OC(=O)CCC(=O)OCCCOc3no[n+]([O-])c3S(=O)(=O)c3ccccc3)cc2C1=O
HT-22 [1]
  Activity: Dose-dependent effect
HT-22 [2]
  Activity: Active
HT-22 [3]
  Activity: Active

## CCC/C=C1/Oc2ccc(OC(=O)CCC(=O)OC/C=C/COc3no[n+]([O-])c3S(=O)(=O)c3ccccc3)cc2C1=O
HT-22 [1]
  Activity: Dose-dependent effect

## CCC/C=C1/Oc2c(ccc(OC)c2OC)C1=O
HT-22 [1]
  Activity: Dose-dependent effect

## CCC/C=C1/Oc2cc(OC)ccc2C1=O
HT-22 [1]
  Activity: Dose-dependent effect
HT-22 [3]
  Activity: Active

## CCC/C=C1/C(=O)Oc2cc(OC)ccc21
HT-22 [1]
  Activity: Dose-dependent effect

## CCC/C=C1/Oc2ccc(OC(=O)CCC(=O)OCCCCOc3no[n+]([O-])c3S(=O)(=O)c3ccccc3)cc2C1=O
HT-22 [1]
  Activity: Dose-dependent effect
HT-22 [3]
  Activity: Active

## CCC/C=C1/C(=O)Oc2ccc(OC)cc21
HT-22 [1]
  Activity: Dose-dependent effect

## CCCCC1Oc2cc(OC)ccc2C1=O (stereo unspecified)
HT-22 [1]
  Activity: Dose-dependent effect

## CCCCC1Oc2c(ccc(OC)c2OC)C1=O (stereo unspecified)
HT-22 [1]
  Activity: Dose-dependent effect

## CCC/C=C1/Oc2ccc(OC(=O)CCC(=O)OC(C)CCOc3no[n+]([O-])c3S(=O)(=O)c3ccccc3)cc2C1=O (stereo unspecified)
HT-22 [1]
  Activity: Dose-dependent effect

## CCC/C=C1/Oc2ccccc2C1=O
HT-22 [1]
  Activity: Dose-dependent effect

## CCC/C=C1/C(=O)Oc2ccccc21
HT-22 [1]
  Activity: Dose-dependent effect
